Holding throughout (assay type): cell-based
The target of test [1] is BB2 bombesin receptor (Homo sapiens, UniProt P30550). Nature of the test: calcium mobilization assay, BB2-expressing cells. The method, boiled down:
(§1)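 Cells were plated at 15,000/well on poly-L-lysine in DMEM with 500 ug/ml G-418 and 1% dialyzed FBS, then held overnight. Loading was with FLIPR Calcium 4 dye in HBSS/2.5 mM probenecid/20 mM HEPES, pH 7.4–7.8, for 45 min at 37°C plus 15 min at RT. Compounds (10 mM DMSO stocks) ran as 16-point 3-fold dilutions, final 10 μM–0.003 nM. Fluorescence was read 10 s before and 120 s after addition.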
(In general: A change in cytosolic calcium serves as a functional read-out for many receptors and channels.)

The target in test [2] is neuromedin B receptor (NMBR; BB1) (Homo sapiens, UniProt P28336). As to the kind of experiment: calcium-release. As to conditions: BB1-expressing cells.
Chain of neuromedin B receptor (NMBR; BB1) (P28336 whole entry): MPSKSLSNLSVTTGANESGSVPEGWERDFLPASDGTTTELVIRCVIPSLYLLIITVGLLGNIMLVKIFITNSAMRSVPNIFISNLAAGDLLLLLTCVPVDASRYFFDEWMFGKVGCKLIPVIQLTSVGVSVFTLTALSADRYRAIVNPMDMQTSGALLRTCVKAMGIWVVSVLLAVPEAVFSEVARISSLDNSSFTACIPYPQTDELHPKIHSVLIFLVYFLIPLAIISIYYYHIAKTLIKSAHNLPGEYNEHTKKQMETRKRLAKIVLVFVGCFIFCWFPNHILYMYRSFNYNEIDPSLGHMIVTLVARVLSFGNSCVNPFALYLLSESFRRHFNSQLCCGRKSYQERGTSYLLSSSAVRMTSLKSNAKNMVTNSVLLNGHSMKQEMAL
Test [3] addresses neuromedin B receptor (NMBR; also known as the BB1 bombesin receptor) (Homo sapiens, UniProt P28336). As to the kind of experiment: TANGO β-arrestin recruitment assay, NMBR. Background: Arrestin recruitment assays detect the binding of arrestin to an activated receptor.
Test [4] deals with T1, BB3 bombesin receptor (Homo sapiens, UniProt P32247).
T1 sequence (P32247 1-399): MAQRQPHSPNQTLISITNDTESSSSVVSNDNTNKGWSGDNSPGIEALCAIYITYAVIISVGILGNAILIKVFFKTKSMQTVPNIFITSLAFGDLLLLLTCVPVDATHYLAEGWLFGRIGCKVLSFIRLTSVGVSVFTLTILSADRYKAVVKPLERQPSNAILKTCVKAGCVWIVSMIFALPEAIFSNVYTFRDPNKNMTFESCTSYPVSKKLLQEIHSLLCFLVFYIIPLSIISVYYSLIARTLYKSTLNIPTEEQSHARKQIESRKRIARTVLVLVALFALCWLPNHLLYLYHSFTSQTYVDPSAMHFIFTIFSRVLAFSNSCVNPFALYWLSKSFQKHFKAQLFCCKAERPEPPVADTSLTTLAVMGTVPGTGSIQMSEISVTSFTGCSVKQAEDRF
Nature of the test: calcium mobilization assay, BB3-expressing cells. The method, boiled down: as §1

Test [5] has as its target BB2 bombesin receptor (GRPR) (Homo sapiens, UniProt P30550). Nature of the test: TANGO β-arrestin recruitment assay, BB2.
For test [6], the target named is T2, MRGPRX2 (Homo sapiens, UniProt Q96LB1).
T2 sequence (Q96LB1 1-330): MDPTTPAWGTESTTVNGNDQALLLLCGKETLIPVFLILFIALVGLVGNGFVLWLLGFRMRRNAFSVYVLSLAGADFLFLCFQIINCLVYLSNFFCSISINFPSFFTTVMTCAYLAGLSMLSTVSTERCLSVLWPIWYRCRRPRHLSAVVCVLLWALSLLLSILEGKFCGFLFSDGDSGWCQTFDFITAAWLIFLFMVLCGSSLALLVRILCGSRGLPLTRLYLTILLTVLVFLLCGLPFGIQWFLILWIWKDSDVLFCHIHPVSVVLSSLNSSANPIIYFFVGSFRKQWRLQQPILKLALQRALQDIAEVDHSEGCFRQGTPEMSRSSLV
Nature of the test: calcium mobilization assay, stable MRGPRX2 cell line. As to conditions: MRGPRX2-expressing stable cells. The method, boiled down:
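Tetracycline-inducible Flp-In T-Rex HEK-T lines carried FLAG-tagged receptor in pcDNA5/FRT/TO and were kept with 15 μg/ml blasticidin and 100 μg/ml hygromycin B. Expression was induced with 1ug/ml tetracycline for 24 h. The calcium assay used 15,000 cells/well and FLIPR Calcium 4 dye (45 min 37°C, 15 min RT), with 16-point 3-fold dilutions at final 10 μM–0.003 nM. Fluorescence was read for 10 s baseline plus 120 s.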

For test [7], the target named is T2, MRGPRX2. As to the kind of experiment: PI hydrolysis assay, MRGPRX2. The essentials:
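HEK-293T cells were transiently transfected with 10 μg receptor DNA per 15 cm dish and seeded the next day on poly-L-lysine in 1% dialyzed FBS. They were labelled 16 h with 1 μCi/well ³H-inositol in inositol-free DMEM. Concentration series were applied in quadruplicate in HBSS/24 mM NaHCO₃/11 mM glucose/15 mM LiCl, pH 7.4, for 1 h at 37°C. Cells were lysed with 50 mM formic acid, and extracts were counted by SPA beads.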

Test [8] has as its target T2, MRGPRX2. Nature of the test: TANGO β-arrestin recruitment assay, MRGPRX2. As to conditions: NCC-1 screen, confirmed in concentration-response studies.

Chain of BB2 bombesin receptor (P30550 whole entry): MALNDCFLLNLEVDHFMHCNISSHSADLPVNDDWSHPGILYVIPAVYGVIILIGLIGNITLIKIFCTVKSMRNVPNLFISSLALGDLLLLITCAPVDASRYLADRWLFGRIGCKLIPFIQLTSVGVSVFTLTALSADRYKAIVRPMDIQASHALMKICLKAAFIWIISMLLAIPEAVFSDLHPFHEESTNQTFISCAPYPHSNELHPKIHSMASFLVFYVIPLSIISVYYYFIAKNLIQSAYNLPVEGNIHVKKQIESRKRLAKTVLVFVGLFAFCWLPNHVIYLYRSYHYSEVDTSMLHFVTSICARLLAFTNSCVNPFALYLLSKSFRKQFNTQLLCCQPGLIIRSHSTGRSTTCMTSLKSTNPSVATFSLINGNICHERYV
Chain of BB2 bombesin receptor (GRPR) (P30550 whole entry): as above
Chain of UniProt P28336 (P28336 whole entry): as the sequence (P28336 whole entry) above

Consider `CC(C)(C)NC(=O)[C@@H]1C[C@@H]2CCCC[C@@H]2CN1C[C@@H](O)[C@H](Cc1ccccc1)NC(=O)[C@H](CC(N)=O)NC(=O)c1ccc2ccccc2n1` [Saquinavir, saquinavir], for which the calcium mobilization response entry in test [1] is “did not stimulate a response”; in test [2] it was “did not stimulate a response”; in test [4] it was “did stimulate a response”. Besides, the “response of BB1 in the TANGO assay” value in test [3] is “insensitive”. Moreover, the “response of BB2 in the TANGO assay” value in test [5] was “insensitive”.

On to `CN1CC[C@]2(c3cccc(O)c3)Cc3nc4ccccc4cc3C[C@H]2C1` [SB 205,607], for which the calcium mobilization response entry in test [6] is recorded as “concentration-dependent responses”. In addition, the “concentration-dependent activity at MRGPRX2 by PI hydrolysis” value in test [7] was “confirmed”. Further, the “activity in the TANGO assay at MRGPRX2” value in test [8] was “most active compounds”.

The record behind these values is publication PMC4424118 (Nature structural & molecular biology, 2015).
